Measured values reported in ChEMBL document CHEMBL1671627, “Increasing trends in antimicrobial resistance among clinically important anaerobes and Bacteroides fragilis isolates causing nosocomial infections: emerging resistance to carbapenems” (2008).
≈ marks a conversion by molar mass, not a printed value.

Assays:
Fusobacterium mortiferum [1] = assay: Antibacterial activity against Fusobacterium mortiferum assessed as resistant isolates by CLSI agar dilution method in presence of clavulanate; format: functional
Method in brief: (§1)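 207 nonduplicate anaerobic blood isolates from patients with bloodstream infections at NTUH, collected January–December 2006. MICs were determined by agar dilution following CLSI guidelines. Inocula were applied with a Steers replicator onto supplemented Brucella blood agar and incubated 48 h at 35°C in an anaerobic chamber. MIC was the lowest concentration inhibiting growth. B. fragilis ATCC 25285, B. thetaiotaomicron ATCC 29741 and E. lentum ATCC 43055 served as controls in each run.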

Phocaeicola vulgatus [2] = assay: Antibacterial activity against beta-lactamase producing Bacteroides vulgatus assessed as susceptible isolates by CLSI agar dilution method in presence of clavulanate; format: functional
Method in brief: (§2)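 CLSI agar dilution MICs for anaerobic blood isolates (nonduplicate) collected from bloodstream-infection patients at a Taiwanese tertiary hospital, January–December 2006. Isolates were spotted by Steers replicator onto supplemented Brucella blood agar and incubated anaerobically for 48 h at 35°C. MIC was the lowest drug concentration inhibiting growth. Each run included B. fragilis ATCC 25285, B. thetaiotaomicron ATCC 29741 and E. lentum ATCC 43055 as quality-control strains.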

Prevotella buccae [3] = assay: Antibacterial activity against Prevotella buccae by CLSI agar dilution method in presence of clavulanate; format: functional; conditions: Segatella buccae
Method in brief: (§3)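 Agar dilution per CLSI guidelines on nonduplicate anaerobic bloodstream isolates collected at NTUH, January to December 2006. Isolates were spotted by Steers replicator onto supplemented Brucella blood agar and incubated anaerobically for 48 h at 35°C. MIC was the lowest drug concentration that inhibited growth. B. fragilis ATCC 25285, B. thetaiotaomicron ATCC 29741 and E. lentum ATCC 43055 were run as QC in each run.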

Bacteroides uniformis [4] = assay: Antibacterial activity against beta-lactamase producing Bacteroides uniformis by CLSI agar dilution method in presence of clavulanate; format: functional; method in brief: as §3
[5] = system: Fusobacterium necrophorum; assay: Antibacterial activity against Fusobacterium necrophorum assessed as susceptible isolates by CLSI agar dilution method in presence of clavulanate; format: functional; method in brief: as §3
[6] = system: Clostridium paraputrificum; assay: Antibacterial activity against beta-lactamase producing Clostridium paraputrificum assessed as susceptible isolates by CLSI agar dilution method in presence of clavulanate; format: functional; method in brief: as §2
Prevotella buccae [7] = assay: Antibacterial activity against Prevotella buccae assessed as susceptible isolates by CLSI agar dilution method in presence of clavulanate; format: functional, Segatella buccae; method in brief: as §3
Phocaeicola vulgatus [8] = assay: Antibacterial activity against beta-lactamase producing Bacteroides vulgatus by CLSI agar dilution method in presence of clavulanate; format: functional; method in brief: as §2
Fusobacterium nucleatum [9] = assay: Antibacterial activity against Fusobacterium nucleatum assessed as resistant isolates by CLSI agar dilution method in presence of clavulanate; format: functional; method in brief: as §1
[10] = system: Peptoniphilus asaccharolyticus; assay: Antibacterial activity against beta-lactamase producing Peptoniphilus asaccharolyticus by CLSI agar dilution method in presence of clavulanate; format: functional; method in brief: as §2
Bacteroides uniformis [11] = assay: Antibacterial activity against beta-lactamase producing Bacteroides uniformis assessed as susceptible isolates by CLSI agar dilution method in presence of clavulanate; format: functional; method in brief: as §3
Bacteroides caccae [12] = assay: Antibacterial activity against beta-lactamase producing Bacteroides caccae assessed as resistant isolates by CLSI agar dilution method in presence of clavulanate; format: functional; method in brief: as §1
Prevotella intermedia [13] = assay: Antibacterial activity against Prevotella intermedia assessed as susceptible isolates by CLSI agar dilution method in presence of clavulanate; format: functional; method in brief: as §3
Fusobacterium nucleatum [14] = assay: Antibacterial activity against Fusobacterium nucleatum by CLSI agar dilution method in presence of clavulanate; format: functional; method in brief: as §3
Bacteroides uniformis [15] = assay: Antibacterial activity against beta-lactamase producing Bacteroides uniformis assessed as resistant isolates by CLSI agar dilution method in presence of clavulanate; format: functional; method in brief: as §1
[16] = system: Peptoniphilus asaccharolyticus; assay: Antibacterial activity against beta-lactamase producing Peptoniphilus asaccharolyticus by CLSI agar dilution method; format: functional
[17] = system: Bacteroides thetaiotaomicron; assay: Antibacterial activity against beta-lactamase producing Bacteroides thetaiotaomicron by CLSI agar dilution method in presence of Tazobactam; format: functional; method in brief: as §3
Finegoldia magna [18] = assay: Antibacterial activity against beta-lactamase producing Finegoldia magna assessed as resistant isolates by CLSI agar dilution method; format: functional
[19] = system: Bacteroides thetaiotaomicron; assay: Antibacterial activity against beta-lactamase producing Bacteroides thetaiotaomicron assessed as resistant isolates by CLSI agar dilution method; format: functional
Prevotella intermedia [20] = assay: Antibacterial activity against Prevotella intermedia assessed as resistant isolates by CLSI agar dilution method; format: functional
Finegoldia magna [21] = assay: Antibacterial activity against beta-lactamase producing Finegoldia magna by CLSI agar dilution method in presence of Tazobactam; format: functional; method in brief: as §2
[22] = system: Clostridium paraputrificum; assay: Antibacterial activity against beta-lactamase producing Clostridium paraputrificum assessed as susceptible isolates by CLSI agar dilution method in presence of Tazobactam; format: functional; method in brief: as §2
Fusobacterium mortiferum [23] = assay: Antibacterial activity against Fusobacterium mortiferum by CLSI agar dilution method in presence of Tazobactam; format: functional; method in brief: as §3
Parvimonas micra [24] = assay: Antibacterial activity against beta-lactamase producing Micromonas micros by CLSI agar dilution method in presence of Tazobactam; format: functional; method in brief: as §2
Phocaeicola vulgatus [25] = assay: Antibacterial activity against beta-lactamase producing Bacteroides vulgatus by CLSI agar dilution method; format: functional
Clostridium perfringens = assay: microbe, parasite or virus in culture; format: functional
Bacteroides uniformis [26] = assay: Antibacterial activity against beta-lactamase producing Bacteroides uniformis by CLSI agar dilution method in presence of Tazobactam; format: functional; method in brief: as §3
Prevotella buccae [27] = assay: Antibacterial activity against Prevotella buccae assessed as resistant isolates by CLSI agar dilution method; format: functional, Segatella buccae
Parvimonas micra [28] = assay: Antibacterial activity against beta-lactamase producing Micromonas micros assessed as susceptible isolates by CLSI agar dilution method in presence of Tazobactam; format: functional; method in brief: as §2
Parvimonas micra [29] = assay: Antibacterial activity against beta-lactamase producing Micromonas micros assessed as resistant isolates by CLSI agar dilution method; format: functional
Bacteroides fragilis = assay: Antibacterial activity against Bacteroides fragilis by CLSI agar dilution method in presence of Tazobactam; format: functional; method in brief: as §3
[30] = system: Fusobacterium necrophorum; assay: Antibacterial activity against Fusobacterium necrophorum by CLSI agar dilution method in presence of Tazobactam; format: functional; method in brief: as §3
Clostridium septicum = assay: Antibacterial activity against beta-lactamase producing Clostridium septicum assessed as resistant isolates by CLSI agar dilution method in presence of Tazobactam; format: functional; method in brief: as §1
Fusobacterium nucleatum [31] = assay: Antibacterial activity against Fusobacterium nucleatum assessed as resistant isolates by CLSI agar dilution method in presence of Tazobactam; format: functional; method in brief: as §1
Prevotella intermedia [32] = assay: Antibacterial activity against Prevotella intermedia by CLSI agar dilution method; format: functional
[33] = system: Prevotella melaninogenica; assay: Antibacterial activity against Prevotella melaninogenica assessed as resistant isolates by CLSI agar dilution method; format: functional
Bacteroides caccae [34] = assay: Antibacterial activity against beta-lactamase producing Bacteroides caccae assessed as susceptible isolates by CLSI agar dilution method in presence of Tazobactam; format: functional; method in brief: as §3
Parvimonas micra [35] = assay: Antibacterial activity against beta-lactamase producing Micromonas micros by CLSI agar dilution method; format: functional

`CC1(C)S[C@@H]2[C@H](NC(=O)[C@H](N)c3ccc(O)cc3)C(=O)N2[C@H]1C(=O)O` [AMOXICILLIN] was tested, and the Activity (Fusobacterium mortiferum [1]) was 7%, the Activity (Phocaeicola vulgatus [2]) was 53% and the MIC50 (Prevotella buccae [3]) was 4 µg/mL. It also gave an MIC90 (Prevotella buccae [3]) of 16 µg/mL, an MIC50 (Bacteroides uniformis [4]) of 8 µg/mL and an MIC90 (Bacteroides uniformis [4]) of 32 µg/mL. It also gave an Activity [5] of 89%, an Activity [6] of 96% and an Activity (Prevotella buccae [7]) of 81%. It also gave an MIC50 (Phocaeicola vulgatus [8]) of 8 µg/mL, an MIC90 (Phocaeicola vulgatus [8]) of 32 µg/mL and an Activity (Fusobacterium nucleatum [9]) of 7%. For the same compound, the MIC50 [10] was 0.25 µg/mL, the MIC90 [10] was 2 µg/mL and the Activity (Bacteroides uniformis [11]) was 53%. For the same compound, the Activity (Bacteroides caccae [12]) was 30%, the Activity (Prevotella intermedia [13]) was 81% and the MIC50 (Fusobacterium nucleatum [14]) was 2 µg/mL. The MIC90 (Fusobacterium nucleatum [14]) was 4 µg/mL and the Activity (Bacteroides uniformis [15]) was 30%.
Compound `CCN1CCN(C(=O)N[C@@H](C(=O)N[C@@H]2C(=O)N3[C@@H]2SC(C)(C)[C@@H]3C(=O)O)c2ccccc2)C(=O)C1=O` [PIPERACILLIN] has an MIC50 [16] of 0.12 µg/mL (≈ 0.232 µM), an MIC90 [16] of 8 µg/mL (≈ 15.5 µM) and an MIC50 [17] of 8 µg/mL. The MIC90 [17] was 32 µg/mL, the Activity (Finegoldia magna [18]) was 3% and the Activity [19] was 37%. For the same compound, the Activity (Prevotella intermedia [20]) was 22%, the MIC (Finegoldia magna [21]) was 0.03 µg/mL and the MIC50 (Finegoldia magna [21]) was 0.03 µg/mL. For the same compound, the MIC90 (Finegoldia magna [21]) was 2 µg/mL, the Activity [22] was 100% and the MIC50 (Fusobacterium mortiferum [23]) was 0.5 µg/mL. The MIC90 (Fusobacterium mortiferum [23]) was 2 µg/mL, the MIC (Parvimonas micra [24]) was 0.03 µg/mL and the MIC50 (Parvimonas micra [24]) was 0.03 µg/mL. For the same compound, the MIC90 (Parvimonas micra [24]) was 2 µg/mL, the MIC50 (Phocaeicola vulgatus [25]) was over 128 µg/mL and the MIC90 (Phocaeicola vulgatus [25]) was over 128 µg/mL. For the same compound, the MIC50 (Clostridium perfringens) was 0.5 µg/mL (≈ 0.966 µM), the MIC90 (Clostridium perfringens) was 2 µg/mL (≈ 3.86 µM) and the MIC50 (Bacteroides uniformis [26]) was 8 µg/mL. For the same compound, the MIC90 (Bacteroides uniformis [26]) was 16 µg/mL, the Activity (Prevotella buccae [27]) was 22% and the Activity (Parvimonas micra [28]) was 97%. The Activity (Parvimonas micra [29]) was 3%, the MIC50 (Bacteroides fragilis) was 1 µg/mL and the MIC90 (Bacteroides fragilis) was 8 µg/mL. The MIC50 [30] was 0.5 µg/mL, the MIC90 [30] was 2 µg/mL and the Activity (Clostridium septicum) was 0%. The Activity (Fusobacterium nucleatum [31]) was 0%, the MIC50 (Prevotella intermedia [32]) was 16 µg/mL (≈ 30.9 µM) and the MIC90 (Prevotella intermedia [32]) was 128 µg/mL (≈ 247 µM). The Activity [33] was 22%, the Activity (Bacteroides caccae [34]) was 96% and the MIC50 (Parvimonas micra [35]) was 0.12 µg/mL (≈ 0.232 µM). For the same compound, the MIC90 (Parvimonas micra [35]) was 8 µg/mL (≈ 15.5 µM).
